RORA act: activators of orphan receptor RORA, primary screen, cell-based, luminescence; Nuclear receptor ROR-alpha (Homo sapiens), P35398; CHO-K1 Gal4-RORA LBD luciferase reporter; percent increase over mock-subtracted basal signal; activation, % at 10 µM; 65,000 compounds, 1.5% hits;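 active = activation above the mean of all tested compounds plus 3 SD, cut at about 49% in these data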
MT1-MMP txn act: MT1-MMP promoter reporter activation – cell-based, luciferase luminescence, primary screen. HT1080 MT1-MMP promoter luciferase reporter, overnight; stronger effect = higher value. activation factor at 10 µM. 86,000 compounds, 0.16% hits. AID 750, 2007;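 active = activation factor of at least 2 for MT1-MMP transcription at 10 µM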
M1 antagonist: antagonists of rat M1 muscarinic receptor; AID 628, 2007; Muscarinic acetylcholine receptor M1 (Rattus norvegicus), P08482; 64,000 compounds, 3.4% hits; B-score at 10 µM; CHO-M1 cells, Fluo-4 calcium, ACh EC80 antagonist mode; stronger effect = lower value;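 active = calcium fluorescence response, raw or row-and-column corrected B-score, differing from the plate sample mean either way at a set confidence level, mostly lower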
M1 agonist: M1 muscarinic receptor agonists, primary screen, CHO-M1 cells, Fluo-4 calcium, agonist mode; Muscarinic acetylcholine receptor M1; Fluo-4 calcium fluorescence; stronger effect = higher value; B-score at 10 µM; 64,000 compounds, 3% hits; AID 626, 2007;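 active = fluorescence rise, raw or as B-score row- and column-corrected plate score, outside the 99.7% band of its plate's samples, either direction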
SF-1 act: activators of human SF-1, primary screen, cell-based, CHO-K1, Gal4-SF-1 LBD, luciferase luminescence; Steroidogenic factor 1 (Homo sapiens), Q13285; CHO-K1 Gal4-SF-1 LBD luciferase reporter; % increase over DMSO SF-1-specific signal; activation, % at 10 µM; 65,000 compounds, 1.9% hits; AID 522, 2006;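 active = activation above the mean activation of all tested compounds plus 3 SD, cut at about 50% in these data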
Target sequence (Q13285 whole entry, looked up, the tested form may be a part): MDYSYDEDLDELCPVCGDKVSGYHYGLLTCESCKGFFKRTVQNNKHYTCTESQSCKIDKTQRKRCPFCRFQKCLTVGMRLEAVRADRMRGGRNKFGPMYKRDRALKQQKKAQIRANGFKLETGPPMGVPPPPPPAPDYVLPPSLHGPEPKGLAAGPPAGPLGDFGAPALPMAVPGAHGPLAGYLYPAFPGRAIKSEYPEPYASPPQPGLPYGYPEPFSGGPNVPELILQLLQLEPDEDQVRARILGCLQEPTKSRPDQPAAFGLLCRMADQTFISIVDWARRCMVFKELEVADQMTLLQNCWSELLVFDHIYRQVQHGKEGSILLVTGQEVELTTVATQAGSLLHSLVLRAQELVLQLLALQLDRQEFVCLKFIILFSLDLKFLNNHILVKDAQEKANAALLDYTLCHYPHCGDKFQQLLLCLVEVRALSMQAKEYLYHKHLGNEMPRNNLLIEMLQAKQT
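Material: Gal4–SF-1 LBD one-hybrid luciferase reporter in CHO-K1 cells | Amount: 4,000 cells per well | Compound dosing: 10 µM single point, 1% DMSO | Schedule: 20 h compound treatment, 37 °C | Measured by: SteadyLite luciferase luminescence | Evaluation: Percent activation versus DMSO | Control set: DMSO-treated SF-1-transfected cells as negative, DMSO-treated mock-transfected cells lacking SF-1 as background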
Hits are given with their value; 0 = inactive; - = no result shown. An excerpt weighted towards active compounds, which were near 6.3% of everything screened.

SMILES	RORA act	MT1-MMP txn act	M1 antagonist	M1 agonist	SF-1 act
COc1ccccc1-n1cnnc1SC1CCOC1=O (configuration not stated)	0	0	2.8	0	0
Oc1ccc(-c2nc3cnccn3c2Nc2ccc3c(c2)OCCO3)cc1	53	0	0	0	0
CCOC(=O)c1sc(=NC(=O)c2ccc(OC)c(OC)c2)n(C)c1C	0	0	0	0	0
CCOC(=O)c1ccc2nc(NC(=O)c3ccco3)sc2c1	0	0	0	0	0
Cc1cc(C)n(-c2ccc(C(=O)NC3=NCCS3)cc2)n1	51	0	0	0	0
Cc1ccc(NS(=O)(=O)c2ccc(C(=O)N3CCN(c4ccccn4)CC3)cc2)cc1	-	0	-	-	-
CCOc1ccccc1NC(=O)c1c(NC(=O)CNCc2ccco2)sc2c1CCC2	0	0	-8.1	0	0
CCOc1ccc2[nH]c(=O)c(CN(Cc3cccnc3)C(=O)Nc3ccccc3OC)cc2c1	0	0	0	0	0
Cc1ccc(/C=N/c2sc3c(c2C#N)CCCCC3)o1	0	0	0	0	54
Cc1ccc(C(C)C)c(OCC(=O)Nc2ccccc2N2CCN(C)CC2)c1	0	0	0	0	0
Cc1nc(NC(N)=S)sc1C(=O)Nc1ccccc1	-	0	-	-	-
Cc1ccsc1C(=O)OCC(=O)Nc1sccc1C(N)=O	0	0	0	0	74
COCCNC(=O)C(c1ccc(C)o1)N(Cc1ccc(OC)cc1)C(=O)Cn1nnc2ccccc21 (configuration not stated)	0	0	0	0	0
COc1cccc(C(=O)CN2C(=O)C(C)(C)Oc3ccc(C(=O)N4CCCCCC4)cc32)c1	0	0	0	0	0
c1ccc(-c2cn3c(n2)CCC3)cc1	-	0	-	-	-
CCOC(=O)c1c(C)n(C)c2ccc(OCC(O)CN(CC)CC)cc12 (configuration not stated)	0	0	0	0	0
Cc1nc(Oc2ccc(Cl)cc2)c2oc3ccccc3c2n1	-	0	-	-	-
O=C(Nc1cccc(Cl)c1)c1cnn2cccnc12	0	0	0	0	105
Cc1cccc(Cn2cnc3c(nnn3Cc3ccc(F)cc3)c2=O)c1	0	0	0	0	0
COc1ccc(NC(=O)c2ccc3c(c2)OCO3)cc1Cl	0	0	0	0	53.2
CCOC(=O)c1c(C)nc2sccn12	0	0	0	0	0
Fc1ccc(Cc2nnc(-c3cccs3)o2)cc1	63	0	0	0	0
COc1ccc(OC)c(S(=O)(=O)N2CCC(C(=O)NCc3ccccc3)CC2)c1	0	0	0	0	0
O=C(Nc1nc(-c2nc3ccccc3s2)cs1)C1CC1	51	0	0	0	0
O=C(Nc1nc(-c2ccc3c(c2)OCO3)cs1)C1CC1	72	0	0	0	51
SMILES	RORA act	MT1-MMP txn act	M1 antagonist	M1 agonist	SF-1 act
Cc1nc(Nc2nc3ccccc3o2)nc2c1CCC2	0	-	0	0	0
Cc1ccc(CS(=O)(=O)Cc2ccc(C(=O)NCc3ccccn3)o2)cc1	0	0	0	0	0
COc1cccc(N(CC(=O)N2CCN(C)CC2)S(=O)(=O)c2ccc(C)cc2)c1	0	0	0	0	0
Cc1c(CNC(=O)c2nn3c(c2Cl)NC(c2ccccc2)CC3C(F)(F)F)cnn1C (configuration not stated)	0	0	0	0	0
Cc1nc(OCc2ccccc2)c2sc3nc4c(cc3c2n1)COC(C)(C)C4	-	0	-	-	-
Cc1ccc(N2C(=O)c3n[nH]c(C)c3C2c2ccco2)cc1 (configuration not stated)	67	0	0	0	0
Cc1ccc(-c2csc3nnc(SCC(=O)NCc4ccc5c(c4)OCO5)n23)cc1	0	0	0	8.7	0
c1ccc(OCCSc2nnnn2-c2ccccc2)cc1	0	0	0	0	63
O=C(Nc1cnc2ccccc2c1)N1CCOCC1	0	0	0	0	0
CC1CCN(S(=O)(=O)c2ccc(NC(=O)Cn3nnc(-c4ccccc4F)n3)cc2)CC1	52.7	0	-	-	0
Cn1c(COc2ccc3ccccc3c2)nnc1SCC(=O)OC1CCCCC1	-	0	-	-	-
CCSc1nnc(NC(=O)c2cnccn2)s1	0	0	0	0	0
Cc1csc(SCCN2C(=O)c3ccccc3C2=O)n1	73	0	0	0	65
Cc1ccc(-c2csc(NC(=O)c3ccno3)n2)cc1	60.3	0	0	0	0
O=C(NCc1ccco1)c1ccc2c(c1)C(=O)c1ccccc1-2	0	0	0	0	0
CCOC(=O)CN(C(=O)CSc1nnc(COc2ccc(OC)cc2)n1C)c1ccccc1	0	0	0	0	0
Cc1ccc(C2=N/C(=C/N3CCOCC3)C(=O)O2)cc1	0	0	0	0	55
CC(=O)NC(NC(C)=O)c1ccc(N(C)C)cc1	0	0	-	-	0
CCOc1cc(NC2CS(=O)(=O)CC2O)c(OCC)cc1NC(=O)c1ccccc1 (configuration not stated)	0	0	2.6	0	0
CNC(=O)CN(c1ccc(F)cc1)S(=O)(=O)c1cc(C)ccc1OC	-	0	-	-	-
CCOC(=O)c1ccc(CNC(=O)c2cc(C(C)(C)C)oc2C)o1	0	0	0	0	0
C=CCSC1=N/C(=C\c2ccc(C)o2)C(=O)S1	-	-	0	0	-
CC(C)NC(=O)CSc1nc2ccccc2n1-c1ccccc1	0	0	0.95	0	0
COc1ccc(-c2nnc3ccc(SCC(=O)N4CCN(c5ccccc5)CC4)nn23)cc1OC	0	0	0	6	0
CC1CCN(c2ccc(C(=O)NCCc3ccccc3)cn2)CC1	60	0	0	0	0
SMILES	RORA act	MT1-MMP txn act	M1 antagonist	M1 agonist	SF-1 act
CCOC(=O)c1sc(NC(=O)c2ccc(CC)s2)nc1C	72	0	0	0	119
CCCCn1c(=S)[nH]c2c(oc3ccc(Cl)cc32)c1=O	0	0	0	0	0
S=P(c1ccc(N2CCOCC2)cc1N1CCOCC1)(N1CCOCC1)N1CCOCC1	0	0	0	0	0
COCc1c(C)cc(C)c(/C=N/O)c1C	0	0	12	0	0
COc1ccc(/C=C/c2ccncc2)cc1	-	0	-	-	-
OCCn1c(-c2ccc3c(c2)OCO3)csc1=Nc1ccccc1	0	0	0	0	51
CCOC(=O)CSc1nc2cc3c(cc2cc1C#N)OCO3	0	0	0	0	66
COc1ccc(S(=O)(=O)N2CCCCCC2)cc1C(=O)OCc1c(C)noc1C	0	0	0	0	0
Clc1ccc(C2[C@H]3CN(Cc4cccnc4)[C@H](c4ccccc4)C34CC2(c2cccnc2)C4)cn1 (some centres not stated)	-	0	-	-	-
CC(C(=O)OCn1nnc2ccccc2c1=O)N1C(=O)c2ccccc2C1=O (configuration not stated)	0	0	0	0	0
Cc1nc2cc(NC(=O)NCCC3=CCCCC3)ccc2o1	73	0	0	0	0
